Measured values taken from ChEMBL document CHEMBL4190362, “Synthesis, biological evaluation and quantitative structure-active relationships of 1,3-thiazolidin-4-one derivatives. A promising chemical scaffold endowed with high antifungal potency and low cytotoxicity” (Eur J Med Chem, 2017).

Key:
Type in all cases: functional
Staphylococcus aureus = test: Antibacterial activity against Staphylococcus aureus assessed as inhibition of microbial growth incubated for 18 to 22 hrs by broth microdilution method
Summary of the method: (§1)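 Broth microdilution in Mueller-Hinton II broth following NCCLS recommendations; compounds dissolved in DMSO.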

Staphylococcus warneri = test: Antibacterial activity against Staphylococcus warneri assessed as inhibition of microbial growth incubated for 18 to 22 hrs by broth microdilution method; summary of the method: as §1
Enterococcus faecalis = test: Antibacterial activity against Streptococcus faecalis assessed as inhibition of microbial growth incubated for 18 to 22 hrs by broth microdilution method; summary of the method: as §1
Escherichia coli = test: Antibacterial activity against Escherichia coli assessed as inhibition of microbial growth incubated for 18 to 22 hrs by broth microdilution method; summary of the method: as §1
Proteus mirabilis = test: Antibacterial activity against Proteus mirabilis assessed as inhibition of microbial growth incubated for 18 to 22 hrs by broth microdilution method; summary of the method: as §1
Enterobacter = test: Antibacterial activity against Enterobacter spp. assessed as inhibition of microbial growth incubated for 18 to 22 hrs by broth microdilution method; summary of the method: as §1
Klebsiella oxytoca = test: Antibacterial activity against Klebsiella oxytoca assessed as inhibition of microbial growth incubated for 18 to 22 hrs by broth microdilution method; summary of the method: as §1
Candida albicans = test: Antifungal activity against Candida albicans clinical isolates assessed as inhibition of microbial growth incubated for 24 hrs by broth microdilution method
Summary of the method: (§2)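 Twenty-two clinical Candida isolates (8 C. albicans, 4 C. glabrata, 3 C. tropicalis, 3 C. krusei, 2 C. parapsilosis, 2 C. sake) were identified by colony morphology and biochemistry and subcultured at 35 °C for purity. Compounds were dissolved in DMSO and tested by broth microdilution in Sabouraud dextrose broth per NCCLS/CLSI/EUCAST guidance. Values are geometric mean MIC per species (µg/mL).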

Nakaseomyces glabratus = test: Antifungal activity against Candida glabrata clinical isolates assessed as inhibition of microbial growth incubated for 24 hrs by broth microdilution method; summary of the method: as §2
Candida tropicalis = test: Antifungal activity against Candida tropicalis clinical isolates assessed as inhibition of microbial growth incubated for 24 hrs by broth microdilution method; summary of the method: as §2
Pichia kudriavzevii = test: Antifungal activity against Candida krusei clinical isolates assessed as inhibition of microbial growth incubated for 24 hrs by broth microdilution method; summary of the method: as §2
Candida parapsilosis = test: Antifungal activity against Candida parapsilosis clinical isolates assessed as inhibition of microbial growth incubated for 24 hrs by broth microdilution method; details: Lodderomyces parapsilosis; summary of the method: as §2
[Candida] sake = Antifungal activity against Candida sake clinical isolates assessed as inhibition of microbial growth incubated for 24 hrs by broth microdilution method; details: Fermentozyma sake; summary of the method: as §2

Compound	MIC (Staphylococcus aureus) [µg/mL]	MIC (Staphylococcus warneri) [µg/mL]	MIC (Enterococcus faecalis) [µg/mL]	MIC (Escherichia coli) [µg/mL]	MIC (Proteus mirabilis) [µg/mL]	MIC (Enterobacter) [µg/mL]	MIC (Klebsiella oxytoca) [µg/mL]	MIC (Candida albicans) [µg/mL]	MIC (Nakaseomyces glabratus) [µg/mL]	MIC (Candida tropicalis) [µg/mL]	MIC (Pichia kudriavzevii) [µg/mL]	MIC (Candida parapsilosis) [µg/mL]	MIC ([Candida] sake) [µg/mL]
CCC/C(C)=N\N=C1\SCC(=O)N1Cc1ccccc1	≥ 256	≥ 256	≥ 256	≥ 256	≥ 256	≥ 256	≥ 256	8	2	8	16	8	32
C=CCC/C(C)=N\N=C1\SCC(=O)N1Cc1ccccc1	≥ 256	≥ 256	≥ 256	≥ 256	≥ 256	≥ 256	≥ 256	8	2	8	8	8	8
C/C(=N/N=C1/SCC(=O)N1Cc1ccccc1)C1CC1	≥ 256	≥ 256	≥ 256	≥ 256	≥ 256	≥ 256	≥ 256	2	4	2	2	2	2
CC(C)=N/N=C1/SCC(=O)N1Cc1ccccc1	≥ 256	≥ 256	≥ 256	≥ 256	≥ 256	≥ 256	≥ 256	256	256	256	256	256	256
CCC(CC)=N/N=C1/SCC(=O)N1Cc1ccccc1	≥ 256	≥ 256	≥ 256	≥ 256	≥ 256	≥ 256	≥ 256	32	2	32	8	8	8
CCC/C(CC)=N\N=C1\SCC(=O)N1Cc1ccccc1	≥ 256	≥ 256	≥ 256	≥ 256	≥ 256	≥ 256	≥ 256	4	4	4	4	8	8
CC1CCC/C1=N/N=C1/SCC(=O)N1Cc1ccccc1 (stereo not given)	≥ 256	≥ 256	≥ 256	≥ 256	≥ 256	≥ 256	≥ 256	8	8	8	4	4	4
CC1CCC(=N/N=C2/SCC(=O)N2Cc2ccccc2)CC1 (stereo not given)	≥ 256	≥ 256	≥ 256	≥ 256	≥ 256	≥ 256	≥ 256	8	8	16	16	16	16
C/C(CC(C)C)=N/N=C1/SCC(=O)N1Cc1ccccc1	≥ 256	≥ 256	≥ 256	≥ 256	≥ 256	≥ 256	≥ 256	8	8	16	16	16	16
CC1CCCC/C1=N/N=C1/SCC(=O)N1Cc1ccccc1 (stereo not given)	≥ 256	≥ 256	≥ 256	≥ 256	≥ 256	≥ 256	≥ 256	16	2	32	16	4	16
CCCC/C(CC)=N\N=C1\SCC(=O)N1Cc1ccccc1	≥ 256	≥ 256	≥ 256	≥ 256	≥ 256	≥ 256	≥ 256	128	32	16	4	8	4
CC/C(C)=N\N=C1\SCC(=O)N1Cc1ccccc1	≥ 256	≥ 256	≥ 256	≥ 256	≥ 256	≥ 256	≥ 256	8	16	8	16	8	32
CCCCCC/C(C)=N\N=C1\SCC(=O)N1Cc1ccccc1	≥ 256	≥ 256	≥ 256	≥ 256	≥ 256	≥ 256	≥ 256	8	8	16	16	16	16
CCCCC/C(C)=N\N=C1\SCC(=O)N1Cc1ccccc1	≥ 256	≥ 256	≥ 256	≥ 256	≥ 256	≥ 256	≥ 256	8	8	16	16	16	16
O=C1CS/C(=N/N=C2CCCC2)N1Cc1ccccc1	≥ 256	≥ 256	≥ 256	≥ 256	≥ 256	≥ 256	≥ 256	8	8	16	16	16	16
CC(C)=C/C(C)=N\N=C1\SCC(=O)N1Cc1ccccc1	≥ 256	≥ 256	≥ 256	≥ 256	≥ 256	≥ 256	≥ 256	128	2	128	8	8	8
CCCC/C(C)=N\N=C1\SCC(=O)N1Cc1ccccc1	≥ 256	≥ 256	≥ 256	≥ 256	≥ 256	≥ 256	≥ 256	2	2	2	2	2	4
O=C1CS/C(=N/N=C2CCCCCC2)N1Cc1ccccc1	≥ 256	≥ 256	≥ 256	≥ 256	≥ 256	≥ 256	≥ 256	256	256	256	256	256	256
CC1CC/C(=N/N=C2/SCC(=O)N2Cc2ccccc2)C1 (stereo not given)	≥ 256	≥ 256	≥ 256	≥ 256	≥ 256	≥ 256	≥ 256	256	256	256	256	256	256
CC1CCC/C(=N/N=C2/SCC(=O)N2Cc2ccccc2)C1 (stereo not given)	≥ 256	≥ 256	≥ 256	≥ 256	≥ 256	≥ 256	≥ 256	8	8	8	4	4	4
C[C@@H]1[C@H](O)[C@@H](C)/C=C/C=C/C=C/C=C/C=C/C=C/C=C/[C@H](O[C@@H]2O[C@H](C)[C@@H](O)[C@H](N)[C@@H]2O)C[C@@H]2O[C@](O)(C[C@@H](O)C[C@@H](O)[C@H](O)CC[C@@H](O)C[C@@H](O)CC(=O)O[C@H]1C)C[C@H](O)[C@H]2C(=O)O [AMPHOTERICIN B]								4	4	2	4	2	2
OC(Cn1cncn1)(Cn1cncn1)c1ccc(F)cc1F [FLUCONAZOLE]								2	2	2	2	2	2
CC(=O)N1CCN(c2ccc(OCC3COC(Cn4ccnc4)(c4ccc(Cl)cc4Cl)O3)cc2)CC1 (stereo not given) [KETOCONAZOLE]								2	2	2	4	2	4
Clc1ccc(COC(Cn2ccnc2)c2ccc(Cl)cc2Cl)c(Cl)c1 (stereo not given) [MICONAZOLE]								2	4	2	4	4	2
Clc1ccc(C(Cn2ccnc2)OCc2ccsc2Cl)c(Cl)c1 (stereo not given) [TIOCONAZOLE]								8	4	8	8	8	4
